# Screens as filed in PubChem.
# Scp-1 inhibitor: Scp-1 phosphatase inhibitors, primary screen, biochemical, colorimetric, uHTS. Carboxy-terminal domain RNA polymerase II polypeptide A small phosphatase 1 (Homo …. Recombinant Scp1, phosphopeptide, malachite green phosphate absorbance. inhibition, % at 20 µM. actives 0.88% (n = 340,000);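 active means inhibition above about 50% at 20 µM, limit read from the data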;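 further: plate controls were DMSO wells with enzyme for no effect and wells lacking enzyme for full effect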
# Target sequence (Q9GZU7 76-261 limits assumed): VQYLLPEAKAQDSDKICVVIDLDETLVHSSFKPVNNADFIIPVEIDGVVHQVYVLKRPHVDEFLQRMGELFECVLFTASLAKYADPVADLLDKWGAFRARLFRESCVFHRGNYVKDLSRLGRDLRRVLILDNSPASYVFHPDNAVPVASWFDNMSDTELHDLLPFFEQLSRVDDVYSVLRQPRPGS
#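 Test system: SCP-1 catalytic domain; Buffer or medium: Acidic Tris acetate buffer with magnesium and detergent; Also added: Phosphorylated 17-residue peptide substrate; Compound: single 20 µM dose, 1% DMSO; Schedule: enzyme reaction 45 min at room temperature, colour 5 min, stabilisation 30 min; Signal: Phosphate-binding colour reagent, absorbance read at 630 nm.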
# LMPTP inh: LMPTP phosphatase inhibitors, primary screen, biochemical, fluorescence intensity, uHTS. Low molecular weight phosphotyrosine protein phosphatase (Homo sapiens), P24666. inhibition, % at 20 µM. recombinant LMPTP-A, OMFP fluorogenic substrate. actives 0.22% (n = 360,000). AID 651560, 2012;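 active means compounds that cut the enzyme signal by at least half of the control window in the single-dose screen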;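 further: plate controls were DMSO wells with enzyme plus substrate for no effect and substrate without enzyme for full effect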
# Target sequence (P24666 whole entry, looked up): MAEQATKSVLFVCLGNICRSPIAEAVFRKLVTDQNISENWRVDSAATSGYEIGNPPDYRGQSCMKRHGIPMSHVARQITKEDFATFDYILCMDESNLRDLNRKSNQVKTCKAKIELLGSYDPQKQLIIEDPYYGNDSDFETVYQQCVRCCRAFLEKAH
#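 material = LMPTP-A | quantity = 0.625 nM enzyme | reagent = OMFP substrate, 400 µM final | buffer or medium = Bis-Tris pH 6.0, DTT, detergent | detection = endpoint fluorescence intensity from OMFP dephosphorylation | dosing = single 20 µM dose | read-out basis = % inhibition relative to no-enzyme and uninhibited control wells | control set = no-enzyme and uninhibited controls | timing = 50 min at room temperature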
# SUMO1-SIM PPI: modulators of SUMO1 protein-protein interactions, primary screen, biochemical, uHTS; SUMO1 binding to a labelled peptide, TR-FRET, 1 h; inhibition, % at 20 µM; actives 0.33% (n = 360,000); in the data active means inhibition above about 37%
# Target sequence (P63165 whole entry, looked up): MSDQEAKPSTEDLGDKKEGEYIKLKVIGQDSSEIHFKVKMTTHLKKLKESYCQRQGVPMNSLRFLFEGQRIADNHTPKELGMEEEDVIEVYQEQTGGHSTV
# STEP inh: STEP phosphatase inhibitors, primary screen, biochemical, fluorescence intensity, uHTS. inhibition, % at 20 µM. actives 0.25% (n = 360,000). AID 588621, 2011. recombinant STEP, OMFP fluorogenic substrate;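 active means inhibition at 20 µM, scaled per plate between control wells, above about 37%, limit read from the data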;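 further: 0% = DMSO with enzyme and substrate and 100% = substrate only without enzyme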
#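 Test system: STEP tyrosine phosphatase / Reagent: OMFP at 25 µM / Doses: 20 µM, 1% DMSO / Read-out: percent inhibition scaled to no-enzyme and uninhibited-enzyme controls, plate-pattern corrected / Detection: FITC-channel fluorescence of OMFP product / Medium: Bis-Tris buffer pH 6.0, 2.5 mM DTT, 0.005% Tween 20 / Schedule: 20 min at room temperature, dark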
# DNMT1 inh: human DNMT1 methyltransferase inhibitors, primary screen, biochemical, molecular beacon, fluorescence, HinP1I cleavage, uHTS; inhibition (reported as % activation of signal), % at 10 µM; actives 0.83% (n = 360,000); in the data active means inhibition above about 50%
# Scp1 confirm: Scp-1 phosphatase inhibitors, retest, confirmation, biochemical, colorimetric, single concentration; recombinant SCP-1 catalytic domain, phosphate release, malachite green absorbance; shares compounds with Scp-1 inhibitor; AID 540281, 2011; actives 61% (n = 2,500); inhibition, % at 20 µM;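 further: plate controls were DMSO with enzyme for no effect and buffer wells lacking enzyme for full effect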
# MG interference: colorimetric readout interference by compounds, confirmation, artefact control for Scp-1 inhibitor project, biochemical, single concentration | apparent inhibition (interference), % at 20 µM | shares compounds with Scp-1 inhibitor | Colorimetric interference counterscreen, malachite green absorbance 630 nm | 2,500 tested, under 10 active;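 further: compounds added after enzyme reaction finished so only phosphate colour detection is probed; plate controls were DMSO wells with completed Scp-1 reaction for no effect and substrate wells lacking enzyme for full effect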
# Scp1 DSF: Scp-1 binding by thermal shift, confirmation, orthogonal assay for Scp-1 inhibitor project, biophysical, differential scanning fluorimetry. shares compounds with Scp-1 inhibitor. Recombinant SCP1, Sypro Orange thermal shift Tm. thermal shift relative to vanadate control, % at 40 µM. actives 25% (n = 1,500). AID 540329, 2011;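 active means substances whose mean melting-temperature shift, as a percentage of the reference inhibitor's shift, reaches about 5.3%, limit read from the data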;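 further: 0% = Tm of DMSO wells and 100% = Tm with sodium orthovanadate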
# DNMT1 inh conf: DNMT1 methyltransferase inhibitor retest, confirmation, biochemical, molecular beacon, fluorescence, single concentration; DNMT1 molecular beacon HinP1I cleavage; actives 8% (n = 2,300); AID 602385, 2012; inhibition, % at 10 µM; shares compounds with DNMT1 inh;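 active means average inhibition of at least 30% in the single-concentration confirmation test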
# DNMT1 interf: shows spectral interference in the DNMT1 beacon assay | actives 1% (n = 2,300) | DNMT1 molecular beacon spectral interference counterscreen, fluorescence 485/520 | shares compounds with DNMT1 inh | activation (fluorescence interference), % at 10 µM;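 active means activation of at least 30% at 10 µM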;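 further: DNMT1 catalytic domain with a HinP1I cleavage step and a FAM/dabcyl DNA beacon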
# STEP inh conf: STEP phosphatase inhibitor hit confirmation, biochemical, fluorescence intensity, single concentration. shares compounds with STEP inh. recombinant STEP, OMFP fluorogenic substrate. inhibition, % at 20 µM. actives 32% (n = 520); call rule not given here;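 further: 0% = enzyme with substrate plus DMSO and 100% = substrate without enzyme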
# An asterisk follows results filed as active; . = no result given. Most compounds without a hit are left out; they make up all but 1.7% or so of the library.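 How the source made its calls, unless noted: active means inhibition of at least 30% at 20 µM; inactive means the rest.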
SMILES,Scp-1 inhibitor,LMPTP inh,SUMO1-SIM PPI,STEP inh,DNMT1 inh,Scp1 confirm,MG interference,Scp1 DSF,STEP inh conf,others
O=C(C=C1SCCS1)/C=C/c1ccco1,76*,34,2,6,88*,52*,-20,-8,.,DNMT1 inh conf=3;DNMT1 interf=-2
CCCCn1c(N)c(-c2nc3ccccc3o2)c2c([N+](=O)[O-])nn(C)c(=O)c21,93*,55*,-7,58*,87*,68*,-8,3,23,DNMT1 inh conf=0;DNMT1 interf=-1
Cc1ccc(Cn2c(C(C)Nc3nc(-c4ccc(C)cc4)cs3)nc3cc(Cl)c(Cl)cc32)cc1 (configuration not stated),61*,24,110*,78*,78*,56*,2,4,26,DNMT1 inh conf=11;DNMT1 interf=5
O=C(/C=C/c1ccco1)NCC1OCCc2ccccc21 (configuration not stated),91*,5,3,5,56*,62*,-13,1,.,DNMT1 inh conf=10;DNMT1 interf=1
O=C(O)c1ccc(NC(=S)Nc2ccccc2)cc1,6,-1,2,107*,1,.,.,.,8,
O=C(Nc1ccc(Cl)c(-c2nc3ccccc3[nH]2)c1)c1ccc2c(c1)OCO2,0,2,6,2,-7,.,.,.,.,
Cc1ccc(NC(=O)CN2C(=O)S/C(=C\c3cccn3-c3cccc(C(=O)O)c3)C2=O)cc1C,79*,46,-4,42*,30,80*,-7,11*,3,
Cc1cccc(NC(=S)N(CCCN2CCOCC2)C(C)c2cc3ccccc3o2)c1 (configuration not stated),-3,-2,1,7,0,.,.,.,.,
OCCC1CN(Cc2cc(F)ccc2F)CCN1CCCc1ccccc1 (configuration not stated),-6,-1,-2,6,-1,.,.,.,.,
Cc1ccccc1CSCC1Nc2ccc(C(=O)NCCc3ccccc3)cc2NC1=O (configuration not stated),.,1,-7,-10,-9,.,.,.,.,
Clc1ccc2c(SCC3CO3)c3ccccc3nc2c1 (configuration not stated),101*,20,31,62*,29,-1,-5,.,13,
CCOC(=O)CN1C(=O)S/C(=C/c2ccc(OCc3ccc(C(=O)O)cc3)cc2)C1=O,93*,27,-19,78*,0,67*,-2,-14,50*,
Cc1cc(C)n(CCNC(=O)c2cc(COc3c(F)cccc3F)on2)n1,0,-1,2,-2,1,.,.,.,.,
O=C(CCc1ccccc1)NNC(=O)c1ccc(NC(=O)c2ccccc2)cc1,57*,61*,0,42*,29,74*,-14,-16,95*,
O=C(Nc1cccc(NC(=O)c2ccccc2Cl)c1)c1ccco1,-10,0,3,1,1,.,.,.,.,
O=C(NCc1ccccc1OC(F)(F)F)C1CCC(=O)N(Cc2cccc(F)c2)C1 (configuration not stated),-10,-1,5,-3,0,.,.,.,.,
CCCC(C)NC(=O)c1c2c(nc3ccccc13)CCC2 (configuration not stated),21,-1,12,0,29,.,.,.,.,
[O-][n+]1cccc2cccc(O)c21,-10,-1,-6,0,-5,.,.,.,.,
O=C(/C=C/c1cccc([N+](=O)[O-])c1)Nc1ccc(NC(=O)c2cccs2)cc1,75*,56*,0,45*,44,74*,-10,15*,18,
O=C(N/N=C/C(Br)=C/c1ccccc1)c1ccc([N+](=O)[O-])cc1,97*,78*,2,88*,57*,84*,-12,2,6,DNMT1 inh conf=5;DNMT1 interf=0
Cc1ccc2c(N)c(C)ccc2c1,-9,-1,-18,-2,-9,.,.,.,.,
O=C(O)/C(=C\c1cccc(F)c1)c1ccc(S(=O)(=O)N2CCCCC2)s1,40,0,0,0,33,.,.,.,.,
c1ccc(Sc2cccc3ccccc23)c(CNC2=NCCN2)c1,29,2,-10,-4,9,.,.,.,.,
O=C1CCCN1CCCNC(=S)Nc1cccc2ccccc12,5,2,-1,55*,-11,-16,-18,.,6,
COC(=O)NC1CCC(CC2CCC(NC(=O)OC)CC2)CC1 (configuration not stated),-5,0,0,8,2,.,.,.,.,
N#C/C(=C\c1ccc(OCc2ccc(F)cc2)cc1)C(=O)Nc1cccc(C(=O)O)c1,93*,31,26,92*,-3,74*,-4,5,6,
O=C(/C=C/c1ccc(Cl)cc1)NC(=S)Nc1ccc(C(=O)O)cc1,96*,67*,-7,92*,2,88*,-8,-2,50*,
O=C(N/N=C/c1ccccc1[N+](=O)[O-])c1ccc2c(c1)OCCO2,-9,0,-39,2,-1,.,.,.,.,
CCOc1ccc(C(=O)Nc2ccc(NC(=O)c3ccccc3)c(C)c2)cc1[N+](=O)[O-],78*,5,11,44*,29,59*,-18,-19,-6,
